CYP2C9 inhib: blockers of cytochrome P450 2C9 activity – biochemical, luminescence, ADME assay, primary screen | P11712 | CYP2C9 Supersomes, luciferin-H conversion | inhibition, % at 5 µM | hit rate 20% among 96,000;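 active = blocking of liver enzyme CYP2C9 beyond about 50% at 5 µM, limit read from the data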
Target sequence (P11712 whole entry, looked up): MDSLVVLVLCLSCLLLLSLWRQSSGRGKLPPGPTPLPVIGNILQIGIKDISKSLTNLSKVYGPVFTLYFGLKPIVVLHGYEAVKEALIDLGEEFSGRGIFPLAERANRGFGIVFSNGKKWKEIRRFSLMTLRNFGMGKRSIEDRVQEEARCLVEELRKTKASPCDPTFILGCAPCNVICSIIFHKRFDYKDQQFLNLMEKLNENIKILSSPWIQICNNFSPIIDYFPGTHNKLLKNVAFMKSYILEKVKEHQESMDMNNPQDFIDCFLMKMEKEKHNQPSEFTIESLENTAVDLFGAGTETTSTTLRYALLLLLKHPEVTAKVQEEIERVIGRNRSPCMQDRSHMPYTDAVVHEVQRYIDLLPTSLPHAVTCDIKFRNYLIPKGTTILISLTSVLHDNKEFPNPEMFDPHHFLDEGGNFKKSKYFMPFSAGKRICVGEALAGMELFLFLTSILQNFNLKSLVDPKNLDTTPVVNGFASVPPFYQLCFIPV
Ecoli tolC: growth inhibitors of E. coli tolC mutant, primary screen, strain BW25113 ΔtolC::kan, 384-well. OD615. AID 573, 2007. hit rate 2.2% among 65,000. growth inhibition, % at 10 µM (by protocol);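 active = growth inhibition at or above a cutoff equal to the mean over every tested compound plus 3 SD, cut at about 60% in these data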;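 also: growth measured after 20 h incubation at 37 °C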
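Material: E. coli BW25113 ΔtolC::kan, tolC deletion mutant strain. Measure: percent growth inhibition. Schedule: 37 °C, 20 h exposure. Doses: single-point testing at 10 µM. Signal: A615 absorbance measurement. Buffer or medium: kanamycin-containing LB broth (50 µg/mL).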
E coli WT exp: growth inhibitors of wild-type E. coli, primary screen, strain BW25113, expanded library, OD600; hit rate 0.15% among 98,000; growth inhibition, % at 100 µM; OD600 absorbance;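 active = growth inhibition above about 50% at one test dose, limit read from the data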;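 also: growth measured after 20 h incubation at 37 °C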
CYP2C19 inh: blockers of cytochrome P450 2C19 activity – biochemical, luminescence, ADME assay, primary screen; AID 778, 2007; CYP2C19 Supersomes, luciferin-H EGE luminescence, 30 min; inhibition, % at 5 µM; P33261; hit rate 21% among 96,000;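 active = CYP2C19 inhibition above a set limit at 5 µM in the primary screen, cut at about 50% in these data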;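 also: plate controls were negative control wells for no effect and 2.5 mM tranylcypromine positive control for full effect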
CYP2C9 activ: human CYP2C9 activators, primary screen, biochemical, luminescence; Cytochrome P450 2C9 (Homo sapiens), P11712; recombinant CYP2C9, luciferin-H conversion; active compounds read high; factor 1 = untreated enzyme, 0 = blocked; activation factor at 5 µM; hit rate 1.4% among 96,000; AID 1024, 2008;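 active = activation factor of 2 or more for CYP2C9 at a 5 µM dose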;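 also: 0 = sulfaphenazole-blocked wells and 1 = vehicle-only wells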
CYP2C19 act: human CYP2C19 activators, primary screen, biochemical, luminescence; AID 1025, 2008; recombinant CYP2C19, luciferin-H EGE luminescence; active compounds read high; 0 = fully inhibited enzyme, 1 = untreated enzyme; 96,000 tested, under 10 active; Cytochrome P450 2C19 (Homo sapiens), P33261; activation factor at 5 µM;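 active = activation factor of at least 2 at 5 µM in the primary screen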;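 also: 0 = wells with 2.5 mM tranylcypromine and 1 = vehicle-only wells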
Numbers without * were called inactive; x = not tested or not shown. Only some compounds are listed: those with a hit (about 29% of all), similar ones and a draw of the others.

SMILES | CYP2C9 inhib | Ecoli tolC | E coli WT exp | CYP2C19 inh | CYP2C9 activ | CYP2C19 act
CCc1ccc(NC(=O)Cn2c(=O)oc3cc(S(=O)(=O)N4CCOCC4)ccc32)cc1 | -13 | 4 | 1 | -17 | 1.1 | 1.2
COc1ccc(OC)c(S(=O)(=O)N2CCC(C(=O)N3CCc4ccccc4C3)CC2)c1 | -8 | 16 | -2 | 78* | 1.1 | 0.2
COc1ccc(C2CCCN2C(=O)c2cccs2)cc1 (stereo not drawn) | 27 | 4 | -5 | 33 | 0.7 | 0.7
O=C(O)C1CSC2c3ccccc3C(=O)N12 (stereo not drawn) | 28 | -8 | 2 | 8 | 0.7 | 0.9
Cc1ccc(S(=O)(=O)N2CCC(C(=O)N[C@H](C(=O)NCC3CCCO3)C(C)C)CC2)cc1 (stereo partly drawn) | -1 | -17 | 7 | 5 | 1 | 1
Cc1ccc(N2CCN(C(=O)N3CCCC3)CC2)cc1C | 53* | x | 6 | 81* | 0.5 | 0.2
O=C(Nc1ccc2c(c1)OCO2)c1cnn2c(C(F)(F)F)cc(-c3ccco3)nc12 | 17 | 0 | -16 | 0 | 0.8 | 1
COc1cc(OC)cc(C(=O)OCc2cc3ccccc3[nH]c2=O)c1 | 2 | -4 | -1 | 15 | 1 | 0.9
CCOCCCNC(=O)C(c1ccc(C)cc1)N1CCOCC1 (stereo not drawn) | -42 | 0 | 2 | 18 | 1.4 | 0.8
O=C(COc1ccc(S(=O)(=O)N2CCCC2)cc1)NCCC1=CCCCC1 | 86* | 26 | 12 | 43 | 0.1 | 0.6
O=C(NCCO)c1ccc2[nH]c3ccccc3c2c1 | 16 | x | 2 | 91* | 0.8 | 0.1
Cc1cccc2cc(COC(=O)C(C)C)c(=O)[nH]c12 | -5 | -7 | -2 | 12 | 1.1 | 0.9
Cc1c(C(=O)NCc2cccnc2)oc2ccc(S(=O)(=O)N3CCCCCC3)cc12 | 51* | 48 | -10 | 21 | 0.5 | 0.8
CCC(C)n1nccc1NC(=O)C(C)OC(=O)c1cc2ccccc2[nH]1 (stereo not drawn) | 30 | 1 | 6 | 97* | 0.7 | 0
C=CCn1c(SCC(=O)OCC)nc2cc(C(=O)NCc3ccco3)ccc2c1=O | 54* | x | -6 | 23 | 0.5 | 0.8
COc1ccccc1S(=O)(=O)Cc1ccc(C(=O)NC(C)c2ccc3c(c2)OCCO3)o1 (stereo not drawn) | 62* | -8 | 6 | 52* | 0.4 | 0.5
Fc1ccc(Br)cc1C1C=C(c2ccc(Br)cc2)Nc2ncnn21 (stereo not drawn) | 56* | x | -8 | 87* | 0.4 | 0.1
COC(=O)[C@H](CCSC)NC(=O)Nc1cc(C)ccc1C | 0 | -19 | -2 | 3 | 1 | 1
O=C(OCCn1cncn1)c1cc2ccccc2oc1=O | 12 | -12 | -2 | 16 | 0.9 | 0.8
Cc1ccc2sc(NC(=O)CSc3nc(C)cc(C)c3C#N)nc2c1 | 68* | x | -10 | 68* | 0.3 | 0.3
O=C(O)C1C2CCC(O2)C1C(=O)Nc1cnn(Cc2ccccc2)c1 (stereo not drawn) | 20 | x | 8 | 83* | 0.8 | 0.2
Cc1ccc(-c2nn3c(C)nnc3c3ccccc23)cc1S(=O)(=O)N(C)CCO | 86* | x | -7 | 3 | 0.1 | 1
CC1=CC(C)(C)N(S(=O)(=O)c2ccc(F)cc2)c2ccc(C)cc21 | 31 | x | -7 | 28 | 0.7 | 0.7
COc1cccc2cc(C(C)N(CCCN3CCOCC3)C(=O)Nc3ccccc3)oc12 (stereo not drawn) | 32 | -4 | 1 | 12 | 0.7 | 0.9
CC(=O)c1c(C)nc(-c2ccccc2)nc1NC(=O)C(C)C | 74* | x | 0 | 43 | 0.3 | 0.6
SMILES | CYP2C9 inhib | Ecoli tolC | E coli WT exp | CYP2C19 inh | CYP2C9 activ | CYP2C19 act
COC(=O)c1c(NC(=O)CN2CCC(C)CC2)c2c(C)cccc2n1C | 6 | 7 | 2 | 20 | 0.9 | 0.8
COc1cccc2c1NC(C(=O)O)C1CC=CC21 (stereo not drawn) | x | -5 | x | x | x | x
COCCCNC(=O)c1ccc(Cn2c(=O)c3ccccc3n(Cc3ccccc3C#N)c2=O)cc1 | 59* | x | -14 | 52* | 0.4 | 0.5
CCOc1c(Br)cc(C2NS(=O)(=O)N=C3CCCCCN32)cc1OC (stereo not drawn) | 66* | -4 | 5 | 68* | 0.3 | 0.3
O=C(N1CCC(O)(c2cccnc2)CC1)C12CC3CC(CC(C3)C1)C2 | -10 | 3 | -2 | 15 | 1.1 | 0.8
COc1ccc(OC)c(S(=O)(=O)Nc2ccc3oc4c(c3c2)C(=O)CCC4)c1 | 94* | 40 | -2 | 57* | 0.1 | 0.4
CCCCC(=Nc1ccc(N)cc1)C1=C(O)C(C(=O)OC)C(C)(C)CC1=O (stereo not drawn) | 51* | x | -5 | 2 | 0.5 | 1
Cc1ccc(C)c(NC(=S)NC(NC(=O)Cc2ccccc2)C(Cl)(Cl)Cl)c1 (stereo not drawn) | 36 | x | -3 | 50* | 0.6 | 0.5
CC(=O)NCCn1c(SCc2ccc(C)cc2C)nc2ccccc2c1=O | 98* | x | -4 | 98* | 0 | 0
COC(=O)c1nc2n(n1)C(c1cc(OC)ccc1OC)C(C(=O)OC1CCCCC1)=C(C)N2 (stereo not drawn) | 68* | 10 | -9 | 47 | 0.3 | 0.5
O=C(c1cc2ccccc2oc1=O)N(Cc1ccco1)Cc1cccs1 | 66* | 18 | 3 | 33 | 0.3 | 0.7
CC1(C)N=C(c2ccc(Cl)cc2Cl)C(=O)N1 | 46 | -11 | 0 | 80* | 0.5 | 0.2
Cc1cccc(Cn2c(CN3CCN(Cc4ccccc4)CC3)nc3c2c(=O)[nH]c(=O)n3C)c1 | 7 | 7 | 2 | 8 | 0.9 | 0.9
CCN1CCN(c2ccc(-n3c(C)nc4c(cnn4-c4ccccc4Cl)c3=O)cc2)CC1 | x | -22 | x | x | x | x
O=C(CNCCC1=CCCCC1)Nc1ccc(N2CCCCCC2)cc1 | 2 | x | 40 | 0 | 1 | 1
O=C(c1cccc(F)c1)N1CCN(c2cccc(C(F)(F)F)c2)CC1 | 81* | 27 | 3 | 88* | 0.2 | 0.1
CC(C)NC(=O)c1onc(CSc2cccc(F)c2)c1C(=O)O | 35 | x | 2 | -1 | 0.7 | 1
O=C(Nc1cccc(Cl)c1)N1CCN(C/C=C/c2ccccc2)CC1 | 62* | -9 | 18 | 42 | 0.4 | 0.6
COc1cccc(OC)c1-c1nn2c(-c3ccco3)nnc2s1 | 68* | 22 | x | 89* | 0.3 | 0.1
CCCS(=O)(=O)N1CCN(Cc2ccncc2)CC1 | 16 | -3 | 6 | 29 | 0.8 | 0.7
CNC(=S)N1N=C(c2ccc(C)cc2)CC1c1ccc(Br)cc1 (stereo not drawn) | 92* | x | -18 | 55* | 0.1 | 0.4
CN1CC2CCCC3(C1)C(=O)NC1(CCCCC1)N=C23 (stereo not drawn) | -14 | -11 | -6 | 1 | 1.1 | 1
CCCCOC(=O)C(C)Nc1n[nH]c(=O)[nH]c1=O (stereo not drawn) | -6 | -18 | -1 | -20 | 1.1 | 1.2

Bioassay records (PubChem BioAssay)
